Test results: ChEMBL document CHEMBL1127529, “Antipsoriatic anthrones with modulated redox properties. 2. Novel derivatives of chrysarobin and isochrysarobin--antiproliferative activity and 5-lipoxygenase inhibition” (J Med Chem, 1994)

How the values were obtained:
Liposome = assay: Inhibition of 2,2'-azobis(2-aminopropane)hydrochloride (AAPH) induced lipid peroxidation in bovine brain phospholipid liposomes; assay type: functional, subcellular, Bos taurus
[1] = Deoxyribose degradation as a measure of hydroxy radical formation.; assay type: functional
Outline: (§1)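 2-Deoxy-D-ribose (2 mM) was incubated with FeCl3 (0.1 mM) and compound (75 μM) in KH2PO4-KOH buffer pH 7.4 (30 mM) for 2 h at 37 °C with shaking. TBA-reactive material was read at 532 nm. Result is µmol malondialdehyde per mmol deoxyribose.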

[2] = biological target: T1, Arachidonate 5-lipoxygenase (Bos taurus, UniProt Q9BEG3); assay: Inhibition of 5-lipoxygenase in bovine polymorphonuclear leukocytes; assay type: cell-based
T1 sequence (Q9BEG3 whole entry): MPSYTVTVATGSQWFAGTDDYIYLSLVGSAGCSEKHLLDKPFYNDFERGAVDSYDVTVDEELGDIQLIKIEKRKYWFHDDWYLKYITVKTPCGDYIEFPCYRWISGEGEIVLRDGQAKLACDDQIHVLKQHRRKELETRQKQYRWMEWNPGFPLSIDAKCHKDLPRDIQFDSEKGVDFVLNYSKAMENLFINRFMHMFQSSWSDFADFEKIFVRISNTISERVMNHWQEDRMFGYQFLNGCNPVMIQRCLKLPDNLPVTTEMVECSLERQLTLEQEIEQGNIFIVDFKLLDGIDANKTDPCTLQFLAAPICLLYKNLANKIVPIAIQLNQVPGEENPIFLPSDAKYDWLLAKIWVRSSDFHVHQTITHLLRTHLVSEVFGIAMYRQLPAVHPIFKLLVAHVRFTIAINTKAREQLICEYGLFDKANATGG
Outline: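 Bovine PMNL (10^7 cells/mL) were stimulated with Ca-ionophore. Compound was preincubated for 15 min at 37 °C.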

[3] = Reducing activity against 2,2-diphenyl-1-picrylhydrazyl (DPPH) with equimolar compound; assay type: functional
Outline: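 Test compound and DPPH, each 10⁻⁴ M in acetone/PBS (1-1 v/v), mixed 1 mL + 1 mL. DPPH reduction followed spectrophotometrically at 516 nm. Reciprocal DPPH concentration plotted against time gave straight lines, and second-order rate constants (M⁻¹ s⁻¹) were taken from the slopes. Values are means, N = 3-6. Highly reactive compounds gave approximate values only.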

[4] = Partition coefficient (logP) (HPLC); assay type: physicochemical; conditions: octanol/water
Outline: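 Reversed-phase HPLC with MeOH/water/HOAc (77-23-0.1) as eluant, adjusted to pH 5.5 with concentrated NH3.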

HaCaT = assay: Antiproliferative activity against HaCaT cells; assay type: functional, cell-based; conditions: Homo sapiens
Outline: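 HaCaT human keratinocytes were kept in DMEM with 10% FCS, penicillin and streptomycin at 37 °C under 8% CO2. After 48 h the cells were detached with trypsin/EDTA and counted by phase-contrast microscopy.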

[5] = Deoxyribose degradation assay as hydroxy radical formation; assay type: functional; outline: as §1

SMILES	IC50 (Liposome) [µM]	DD (uM of MDA mM-1) [1]	IC50 [2] [µM]	kDPPH [3] [M⁻¹ s⁻¹]	logP [4]	IC50 (HaCaT) [µM]	DD (uM of MDA mM-1) [5]
CC(Cc1ccc(O)c(O)c1)C(C)Cc1ccc(O)c(O)c1 (configuration not stated) [NORDIHYDROGUAIARETIC ACID]	2						
O=C1c2c(O)cccc2Cc2ccc(CCCCc3ccccc3)c(O)c21	112	< 0.15	> 30	10.4	6.81		
COc1ccc(CCCc2ccc3c(c2O)C(=O)c2c(O)cccc2C3)cc1		< 0.15	30	14	6.46	> 5	
O=C1c2c(O)cccc2Cc2ccc(Cc3ccc(O)c(O)c3)c(O)c21		1.82	4	> 100	4.01	0.4	
COc1ccc(OC)c(Cc2ccc3c(c2O)C(=O)c2c(O)cccc2C3)c1	> 200	< 0.15	> 30	> 100	5.72		
O=C1c2c(O)cccc2Cc2ccc(CCCc3cc(O)c(O)c(O)c3)c(O)c21	5	2.97	0.6	> 100	3.96	0.5	
COC(=O)c1ccccc1Cc1ccc2c(c1O)C(=O)c1c(O)cccc1C2		< 0.15	> 30	11.4	5.24		
COc1cc(CCCc2ccc3c(c2O)C(=O)c2c(O)cccc2C3)cc(OC)c1OC		< 0.15	6	> 100	5.64	2	
O=C1c2c(O)cccc2Cc2ccc(Cc3ccc(C(F)(F)F)cc3)c(O)c21		< 0.15	> 30	3.7	5.92	> 5	
COC(=O)c1ccc(Cc2ccc3c(c2O)C(=O)c2c(O)cccc2C3)cc1		< 0.25	> 30	10.4	5.34		
COc1ccc(Cc2cc(O)c3c(c2)Cc2cccc(O)c2C3=O)cc1	33	< 0.15	> 30	11.2	5.3	0.3	
O=C(c1ccccc1)c1cc(O)c2c(c1)Cc1cccc(O)c1C2=O	40	1.97	> 30	> 100	4.83		
O=C1c2c(O)cccc2Cc2ccc(Cc3ccccc3O)c(O)c21	25	0.35	5	> 100	4.67	0.7	
Cc1ccc(Cc2ccc3c(c2O)C(=O)c2c(O)cccc2C3)cc1			> 30	8.5	6.04		< 0.25
O=C1c2c(O)cccc2Cc2ccc(Cc3ccc(Cl)cc3)c(O)c21	150	< 0.15	> 30	19.3	5.98		
O=C1c2c(O)cccc2Cc2ccc(Cc3ccc(O)cc3O)c(O)c21	16	0.34	5	> 100	3.68	1.5	
COc1ccc(Cc2ccc3c(c2O)C(=O)c2c(O)cccc2C3)cc1OC		< 0.15	> 30	> 100	5.79		
COc1ccc(Cc2ccc3c(c2O)C(=O)c2c(O)cccc2C3)c(OC)c1		< 0.15	> 30	> 100	5.04	> 5	
O=C1c2c(O)cccc2Cc2ccc(Cc3cc(O)ccc3O)c(O)c21	7	1.46	0.9	> 100	3.33	0.7	
O=C1c2c(O)cccc2Cc2ccc(CCc3ccccc3)c(O)c21	110	< 0.15	> 30	16.1	6.23		
